Source: article PMC5955456 (Virulence, 2018)
No end group written: not given here.

Assays:
E. coli = assay: Viable count analysis; type: cell-based, Escherichia coli; details: GGL27 1 µM, 1 hour at 37°C, normal human citrated plasma; Fig. 3h
Summary of the method: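 Mid-exponential E. coli grown in Todd-Hewitt broth and washed. 2 x 10^8 cfu/ml incubated 60 min at 37°C with test peptide in 100% human citrated plasma, or in plasma pretreated 3 h with IdeS (0.2 µg/µl) to remove IgG. Serial dilutions plated on TH agar overnight at 37°C; cfu counted and expressed as % survival, mean ± SD.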

bacteria = details: buffer with physiological salt content or plasma; ref [7]; cited from earlier work
[1] = test system: intrinsic pathway of coagulation; assay: aPTT clotting assay in crocodile plasma; type: biochemical, crocodile (Crocodylus siamensis); details: peptide 50 µM in citrated crocodile plasma; n=3; Fig. 4b; words
[2] = test system: intrinsic pathway of coagulation; assay: aPTT clotting assay in turkey plasma; type: biochemical; details: peptide 50 µM in citrated turkey plasma; n=3; Fig. 4c; words

Substance: GGLIKTKRKRKKQRVKIAYEEIFVKNM [GGL27]
- killing of E. coli (E. coli): ~100%

Substance: LL-37: antibacterial peptide (LLGDFFRKSKEKIGKEFKRIVQRIKDFLRNLVPRTES; Antibacterial peptide LL-37; UniProt P49913 134-170, looked up)
- killing activity in physiological salt or plasma (bacteria): lose their killing activity

Substance: RGIIKIKRKRKKQPEKMVRDEIIIERI [American alligator]
- aPTT clotting time [1]: clotting times were prolonged

Substance: RRLIRIKKKKKQSLKTVGEEIIRGRIQ [Common turkey]
- aPTT clotting time [2]: shortened clotting time
